# Compound activity (PubChem BioAssay)
# RGS4 block – human RGS4 inhibition | P49798 | HEK293 M3R/RGS4 inducible, Fluo-4 calcium flux; active compounds read high; triggered by carbachol at its EC20 | B-score at 10 µM | 310,000 tested, 0.45% active | AID 463165;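 active = B-score, a plate-corrected calcium signal, over three deviations above library mean, with baseline fluorescence within five deviations of library mean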;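 note: RGS4 expression induced by doxycycline in cells with stable M3 receptor; B-score is computed from the integrated fluorescence ratio over baseline after carbachol; higher B-score means a larger calcium signal and so more RGS4 inhibition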
# Target sequence (P49798 whole entry, looked up): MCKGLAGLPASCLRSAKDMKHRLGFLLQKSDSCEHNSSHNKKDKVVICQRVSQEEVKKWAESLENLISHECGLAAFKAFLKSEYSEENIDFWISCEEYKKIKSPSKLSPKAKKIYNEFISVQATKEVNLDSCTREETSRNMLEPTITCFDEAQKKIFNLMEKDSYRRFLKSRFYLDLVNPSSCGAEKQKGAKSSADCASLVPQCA
# MrgX1 antagonist – human MrgX1 receptor antagonism, primary screen. MRGX1-HEK293 calcium flux, Fluo-4, BAM8-22 antagonism; active compounds read low. B-score at 10 µM. 310,000 tested, 1.3% active. AID 588676;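 active = calcium-response B-score plate-corrected more than 3 library SD below zero, starting fluorescence within 5 deviations, no agonist response on first addition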;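 note: peak minus trough fluorescence over baseline after final BAM8-22 challenge near maximal dose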
# Target sequence (Q96LB2 whole entry, looked up): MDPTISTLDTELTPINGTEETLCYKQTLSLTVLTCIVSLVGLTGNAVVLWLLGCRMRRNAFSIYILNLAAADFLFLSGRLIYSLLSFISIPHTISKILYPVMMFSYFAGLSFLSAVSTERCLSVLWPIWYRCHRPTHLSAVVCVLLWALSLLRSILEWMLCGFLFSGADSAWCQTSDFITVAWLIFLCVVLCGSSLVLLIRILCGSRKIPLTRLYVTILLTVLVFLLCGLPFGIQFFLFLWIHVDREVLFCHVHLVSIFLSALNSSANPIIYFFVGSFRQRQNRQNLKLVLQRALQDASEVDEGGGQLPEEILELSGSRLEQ
# MrgX1 PAM – human MrgX1 positive allosteric modulation, primary screen | Q96LB2 | MrgX1-HEK293, Fluo-4 calcium flux, FDSS; active compounds read high | B-score at 10 µM | 310,000 tested, 0.63% active | AID 588675;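 active = plate-corrected calcium response at least 3 library SD above typical, normal starting fluorescence, not activating the receptor alone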;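 note: compound read alongside a low EC10 to EC30 dose of BAM8-22 agonist; peak minus trough fluorescence over baseline measured at the second addition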
# RGS4 act – potentiators or activators of RGS4; 310,000 tested, 0.92% active; AID 463111; HEK293 M3R/inducible RGS4, carbachol calcium flux Fluo4; active compounds read low; B-score at 10 µM;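 active = B-score of the integrated calcium signal more than 4 SD below the library mean, with starting fluorescence not abnormally high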;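 note: negative B-score means reduced calcium response which marks RGS4 activation or potentiation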
#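 Material: M3R-expressing HEK293 line, RGS4 induced by doxycycline | Schedule: Overnight RGS4 induction, 30 min dye load 37 °C, 20 min compound RT | Measured by: Fluo4 fluorescence kinetic imaging of calcium | Read-out: Integrated calcium ratio converted to B score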
# MrgX1 ag – agonists of human MrgX1 receptor; Q96LB2; MrgX1-HEK293 cells, Fluo-4 calcium fluorescence, agonist mode; active compounds read high; B-score at 10 µM; 310,000 tested, 0.44% active; AID 588627;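 active = calcium response B-score plate-corrected fluorescence ratio at least 3 library SD, with starting fluorescence B-score inside 5 SD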
#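 Assay system: MrgX1-expressing HEK293 cells / Amount: fifteen thousand cells per well / Doses: test compound in the initial addition of three / Timing: cells plated overnight, dye loaded 0.5 h 37 °C, 0.5 h room temperature / Technique: kinetic calcium dye fluorescence, Fluo-4 NW / Control set: positive and negative controls per plate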
# RGS4 inh valid – RGS4 inhibitor validation | shares compounds with RGS4 block | HEK293 M3R/RGS4, carbachol calcium Fluo-4 fluorescence; carbachol added at its EC20; 0 = buffer wells, 100 = carbachol control | calcium response, % at 10 µM | 1,700 tested, 65% active | AID 492999;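 active = duplicate-averaged calcium response above the buffer-only control mean plus 5 SD of those controls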;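 note: integrated fluorescence ratio F max minus min over baseline F0; higher response in RGS4-induced cells means RGS4 inhibition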
# RGS4 uninduced – counter-screen for RGS4 inhibitors: effect in non-induced cells; shares compounds with RGS4 block; HEK293 M3R non-induced, carbachol calcium Fluo-4; submaximal (EC20) carbachol stimulus; buffer wells 0%, carbachol control wells 100%; activity (percent), % at 10 µM; 1,900 tested, 20% active; AID 493000; call rule not given here;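 note: RGS4 induction absent so cells express M3R without RGS4; higher means more calcium signal and flags a non-specific hit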
# M3R basal Ca ctr – signal in non-induced cells without carbachol, RGS4 inhibitor counter-screen. shares compounds with RGS4 block. HEK293 M3R/RGS4 non-induced, Fluo-4 calcium, no carbachol; normalised: buffer wells 0%, carbachol wells 100%. calcium response (agonist-mode artifact), % at 10 µM. 1,900 tested, 22% active. AID 493001;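 active = duplicate-averaged calcium rise in uninduced cells above buffer wells' mean plus 5 SD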
# An asterisk follows results filed as active; i = inactive; nt = no result given. Most compounds without a hit are left out; they make up all but 3.5% or so of the library.
SMILES,RGS4 block,MrgX1 antagonist,MrgX1 PAM,RGS4 act,MrgX1 ag,RGS4 inh valid,RGS4 uninduced,M3R basal Ca ctr
CCCOc1ccccc1C1CC(=O)NC(C)=C1C(=O)OCC(C)C (stereo unspecified),i,i,i,i,i,nt,nt,nt
Cc1cc(=O)oc2cc(OCC(=O)Nc3ccccc3C(=O)O)ccc12,i,i,i,i,i,nt,nt,nt
Cc1ccc(CC(=O)CCc2ccccc2)cc1,i,i,i,i,i,nt,nt,nt
O=C(O)c1ccc(COCC(F)(F)C(F)F)o1,i,i,i,i,i,nt,nt,nt
COC(=O)Nc1cccn(Cc2c(Cl)cccc2Cl)c1=O,8.4*,i,i,i,i,6.5%*,i,i
CCOC(=O)N/N=C1\CCS(=O)(=O)c2ccc(Cl)cc21,i,i,i,i,i,nt,nt,nt
O=C(CSc1cccc[n+]1[O-])Nc1cc2c(cc1Cl)C(=O)c1ccccc1C2=O,12*,i,i,i,i,65%*,i,i
CC(C)CC(=O)Nc1cccc(C(=O)Nc2ccccc2C(=O)O)c1,i,i,i,i,i,nt,nt,nt
Cc1ccc(/C=C/C(=O)N2CCN(c3ncccn3)CC2)o1,14*,i,i,i,i,17%*,i,i
CC(C)c1ccc(N2C(=O)CC(Sc3ncn[nH]3)C2=O)cc1 (stereo unspecified),i,i,i,i,i,nt,nt,nt
O=C(NCc1ccccc1)C1COc2ccccc2O1 (stereo unspecified),i,i,i,i,i,nt,nt,nt
Cc1cccc(C2c3[nH]c4ccccc4c3CCN2C(=O)Cc2n[nH]c(C)n2)n1 (stereo unspecified),i,i,i,i,i,nt,i,i
CC(C)c1nc(SCC(=O)Nc2ccc(C(=O)O)cc2)c2c3c(sc2n1)CCCC3,4.7*,i,i,i,i,13%*,i,i
Cc1cccc(/C=C/C(=O)c2ccc([N+](=O)[O-])o2)c1,7*,i,i,i,i,20%*,i,8.5%*
Cc1ccc(Cc2c(C)nc3nc(SCC(=O)NCCCN4CCCCC4)nn3c2C)cc1,i,i,i,i,i,nt,nt,nt
O=C(N/N=C/c1cc(Cl)cc([N+](=O)[O-])c1O)NC12CC3CC(CC(C3)C1)C2,9.1*,i,i,i,i,12%*,i,i
CCOc1ccc(/C=c2\sc3nc(-c4ccco4)nn3c2=O)cc1OCC,6*,i,i,i,i,8.5%*,i,133%*
CC(=O)Nc1ccc(N2C(=O)c3ccc(C(=O)Nc4nnc(SCc5ccc(F)cc5)s4)cc3C2=O)cc1,i,i,i,i,i,nt,nt,nt
O=C(CSc1nnc(SCc2cccc3ccccc23)s1)N/N=C/c1c[nH]c2ccccc12,4.7*,i,i,i,i,20%*,i,i
COc1cccc(C(=O)Nc2nnc(SCC(=O)NC3CCCC3)s2)c1,i,i,i,i,i,nt,nt,nt
COC(=O)/C=C1/S/C(=N/N=C/c2ccc(N(C)C)cc2)NC1=O,i,i,i,i,i,nt,nt,nt
O=C(CCc1nnc(-c2ccc(-c3ccccc3)cc2)o1)N1CCCCC1,i,i,i,i,i,nt,nt,nt
COCCn1c(-c2ccccc2)nc2oc3cc(OC)ccc3c(=O)c2c1=O,i,i,i,i,i,nt,nt,nt
O=C(O)CCCN1C(=O)/C(=C/c2ccncc2)SC1=S,i,i,i,i,i,nt,nt,nt
Cc1ccc(NCC(=O)N/N=C/c2cc3ccccc3nc2Cl)cc1,8*,i,i,i,i,9.5%*,i,i
SMILES,RGS4 block,MrgX1 antagonist,MrgX1 PAM,RGS4 act,MrgX1 ag,RGS4 inh valid,RGS4 uninduced,M3R basal Ca ctr
CC(=O)N(c1ccc(Cl)cc1)c1cn(C(C)=O)c2ccccc12,i,i,i,i,i,nt,nt,nt
CCOC(=O)/C(C#N)=C/c1cn(CCC(=O)O)nc1-c1cccc(Cl)c1,4.7*,i,i,i,i,i,i,i
Cc1sc2nc(CN(Cc3cccs3)C(=O)NC3CCCCC3)[nH]c(=O)c2c1C,i,i,i,i,i,nt,i,i
Cc1ccc(C(NC(=O)c2ccccc2)C(Cl)(Cl)Cl)cc1 (stereo unspecified),i,i,i,i,i,nt,nt,nt
O=[N+]([O-])c1cccc(S(=O)(=O)Nc2ccc(-c3ccc(N4CCCC4)nn3)cc2)c1,i,i,i,i,i,nt,nt,nt
COc1ccc(C(C)NC(=S)NCc2ccc(F)cc2)cc1 (stereo unspecified),i,i,i,i,i,nt,nt,nt
COc1ccc(CN2C3CCCC2CC(NC(=O)Nc2ccccc2)C3)cc1 (stereo unspecified),i,i,i,i,i,nt,nt,nt
Cc1nn(C)c(C)c1NC(=O)CSc1nc(C2CC2)nc2c1cnn2-c1ccccc1,i,i,i,i,i,nt,nt,nt
O=C(COc1ccccc1)N1CCN(c2nnc(-c3ccccc3)c3ccccc23)CC1,i,i,i,i,i,nt,nt,nt
O=C(c1ccc(COCC(F)(F)F)o1)N1CCCCCC1,i,i,i,i,i,nt,38%*,i
CNc1c(NS(=O)(=O)c2cc(OC)ccc2OC)c(=O)oc2ccccc12,i,i,i,i,i,nt,nt,nt
COc1ccc(C2CCCN2C(=O)Nc2ccccc2)cc1OC (stereo unspecified),i,i,i,i,i,nt,nt,nt
Cc1ccnc(NC(=O)C2CC(=O)N(Cc3ccccc3)C2)c1 (stereo unspecified),i,i,i,i,i,nt,nt,nt
Cc1ccc(S(C)(=O)=N/C=C2\C(=O)c3sccc3N(C)S2(=O)=O)cc1 (stereo unspecified),6.4*,i,i,i,i,7.5%*,i,i
Cc1cccc(N2C(=O)N3[C@@H]4c5ccccc5OC[C@@H]4[C@@H](c4ccccc4)[C@@]3(C)C2=O)c1,i,i,i,i,i,nt,i,i
COc1cccc(/C=N/NC(=O)CSc2ccccc2C)c1O,5.9*,i,i,i,i,64%*,i,i
S=C1NCCOCCOCCNC(=S)N2CCOCCOCCN1CCOCCOCC2,i,i,i,i,i,nt,nt,nt
